Reference: ChEMBL document CHEMBL3400062, “Synthesis of novel C5-curcuminoid-fatty acid conjugates and mechanistic investigation of their anticancer activity” (Bioorg Med Chem Lett, 2015)
In brackets after ≈: the same amount, converted by molar mass.

Columns and labels:
[1] = Cytotoxicity against human CCL229 cells after 3 days by MTT assay; assay type: functional, cell-based; conditions: CCL229, 72 h
How it was run: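 CCL-229 colon cancer cells grown in F12K medium (2 mM L-glutamine, 1500 mg/L sodium bicarbonate), seeded at 10,000 cells/well. Compounds added at final 5–500 µg/mL. Incubation 3 days at 37°C, humidified 5% CO2. Viability read by MTT. IC50 is the concentration giving 50% viability, taken from dose-response curves. Triplicate, mean ± SEM.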

[2] = molecular target: T1, DNA topoisomerase 1 (Homo sapiens) (UniProt P11387); test: Inhibition of human DNA topoisomerase 1 using pHOT1 supercoiled DNA substrate incubated for 30 mins by ethidium bromide staining based gel electrophoresis method
T1 sequence (whole entry): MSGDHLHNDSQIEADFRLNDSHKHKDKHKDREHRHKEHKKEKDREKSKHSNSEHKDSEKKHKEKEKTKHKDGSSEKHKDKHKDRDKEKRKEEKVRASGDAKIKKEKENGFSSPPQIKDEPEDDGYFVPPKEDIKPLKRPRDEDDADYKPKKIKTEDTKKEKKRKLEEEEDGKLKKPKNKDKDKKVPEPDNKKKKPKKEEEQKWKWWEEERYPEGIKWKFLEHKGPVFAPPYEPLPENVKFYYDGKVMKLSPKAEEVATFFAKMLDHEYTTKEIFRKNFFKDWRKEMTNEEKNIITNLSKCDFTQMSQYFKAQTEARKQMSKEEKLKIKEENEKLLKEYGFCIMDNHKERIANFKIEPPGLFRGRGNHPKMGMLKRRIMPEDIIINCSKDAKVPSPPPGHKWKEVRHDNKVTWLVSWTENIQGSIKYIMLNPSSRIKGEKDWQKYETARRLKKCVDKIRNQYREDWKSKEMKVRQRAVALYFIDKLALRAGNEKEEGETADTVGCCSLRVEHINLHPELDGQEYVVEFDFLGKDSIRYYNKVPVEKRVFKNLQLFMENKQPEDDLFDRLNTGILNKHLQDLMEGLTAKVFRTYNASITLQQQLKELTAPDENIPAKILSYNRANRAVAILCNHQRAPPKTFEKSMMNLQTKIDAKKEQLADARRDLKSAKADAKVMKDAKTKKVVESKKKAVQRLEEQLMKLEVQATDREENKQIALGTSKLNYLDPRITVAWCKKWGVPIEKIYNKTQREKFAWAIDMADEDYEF
How it was run: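 Human DNA topoisomerase I kit with pHOT1 supercoiled DNA substrate. Compounds dissolved in 50% DMSO and tested at 10–1,500 μg/mL. Reactions run 30 min at 37°C, stopped with 10% SDS, then proteinase K 0.05 mg/mL for 15 min at 37°C. Products resolved on 1% agarose gel at 72V, stained with ethidium bromide 1 h, destained 30 min. Triplicate.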

[3] = tested on: PBMC; test: Cytotoxicity against human PBMC after 3 days by MTT assay; assay type: cell-based; conditions: 72 h
How it was run: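 PBMCs from healthy volunteers cultured in IL-2-supplemented medium, seeded at 4×10^5–5×10^4 cells/well. Compounds added at final 2–100 µg/mL. Incubation 3 days at 37°C, humidified 5% CO2, then MTT read-out. IC50 is the concentration giving 50% viability, from dose-response curves. Triplicate, mean ± SEM.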

[4] = tested on: COLO 205; test: Induction of apoptosis in human COLO205 cells assessed as caspase-3 activation at 7.4 ug/ml by FLICA staining based method; assay type: functional
How it was run: (§1)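 COLO-205 cells exposed under the annexin assay conditions (24 h; camptothecin and DMSO controls). Cells harvested and stained with fluorescent labelled inhibitors of caspases (FLICA) for active caspase 3/7, scored as % positive cells. Triplicate.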

[5] = molecular target: Nuclear factor NF-kappa-B complex (Homo sapiens) (UniProt Q00653+P19838+Q04206); test: Inhibition of TNFalpha-induced nuclear factor-kappa-B (unknown origin) expressed in HEK293 cells pre-incubated for 16 hrs followed by TNFalpha stimulation for 6 hrs by luciferase reporter gene assay; assay type: cell-based
Nuclear factor NF-kappa-B complex (Homo sapiens), sequence (P19838 whole entry, looked up): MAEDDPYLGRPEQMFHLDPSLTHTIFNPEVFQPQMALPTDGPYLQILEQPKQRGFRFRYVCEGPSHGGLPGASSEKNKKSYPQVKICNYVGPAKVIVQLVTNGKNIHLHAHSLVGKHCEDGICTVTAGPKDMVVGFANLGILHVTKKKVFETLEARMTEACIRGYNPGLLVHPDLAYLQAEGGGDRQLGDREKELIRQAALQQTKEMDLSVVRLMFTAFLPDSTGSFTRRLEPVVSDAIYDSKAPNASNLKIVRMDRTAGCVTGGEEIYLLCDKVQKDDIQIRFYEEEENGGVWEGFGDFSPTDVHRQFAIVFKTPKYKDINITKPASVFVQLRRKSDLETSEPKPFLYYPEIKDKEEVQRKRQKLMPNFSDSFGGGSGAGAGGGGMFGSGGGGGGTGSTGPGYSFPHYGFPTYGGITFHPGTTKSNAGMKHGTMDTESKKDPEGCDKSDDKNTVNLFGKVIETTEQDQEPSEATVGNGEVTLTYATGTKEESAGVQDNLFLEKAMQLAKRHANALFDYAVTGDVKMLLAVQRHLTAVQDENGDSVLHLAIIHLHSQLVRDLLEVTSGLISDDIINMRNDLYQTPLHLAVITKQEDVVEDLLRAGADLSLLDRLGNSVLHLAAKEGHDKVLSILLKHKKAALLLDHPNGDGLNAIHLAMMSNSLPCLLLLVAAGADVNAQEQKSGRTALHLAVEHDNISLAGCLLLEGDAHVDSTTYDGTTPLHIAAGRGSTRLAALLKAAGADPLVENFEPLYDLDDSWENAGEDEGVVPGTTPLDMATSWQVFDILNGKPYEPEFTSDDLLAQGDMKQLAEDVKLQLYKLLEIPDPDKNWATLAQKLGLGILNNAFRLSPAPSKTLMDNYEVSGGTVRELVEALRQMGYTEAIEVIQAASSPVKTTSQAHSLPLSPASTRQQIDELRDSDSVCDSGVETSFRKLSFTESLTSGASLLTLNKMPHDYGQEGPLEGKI
Nuclear factor NF-kappa-B complex (Homo sapiens), sequence (Q00653 whole entry, looked up): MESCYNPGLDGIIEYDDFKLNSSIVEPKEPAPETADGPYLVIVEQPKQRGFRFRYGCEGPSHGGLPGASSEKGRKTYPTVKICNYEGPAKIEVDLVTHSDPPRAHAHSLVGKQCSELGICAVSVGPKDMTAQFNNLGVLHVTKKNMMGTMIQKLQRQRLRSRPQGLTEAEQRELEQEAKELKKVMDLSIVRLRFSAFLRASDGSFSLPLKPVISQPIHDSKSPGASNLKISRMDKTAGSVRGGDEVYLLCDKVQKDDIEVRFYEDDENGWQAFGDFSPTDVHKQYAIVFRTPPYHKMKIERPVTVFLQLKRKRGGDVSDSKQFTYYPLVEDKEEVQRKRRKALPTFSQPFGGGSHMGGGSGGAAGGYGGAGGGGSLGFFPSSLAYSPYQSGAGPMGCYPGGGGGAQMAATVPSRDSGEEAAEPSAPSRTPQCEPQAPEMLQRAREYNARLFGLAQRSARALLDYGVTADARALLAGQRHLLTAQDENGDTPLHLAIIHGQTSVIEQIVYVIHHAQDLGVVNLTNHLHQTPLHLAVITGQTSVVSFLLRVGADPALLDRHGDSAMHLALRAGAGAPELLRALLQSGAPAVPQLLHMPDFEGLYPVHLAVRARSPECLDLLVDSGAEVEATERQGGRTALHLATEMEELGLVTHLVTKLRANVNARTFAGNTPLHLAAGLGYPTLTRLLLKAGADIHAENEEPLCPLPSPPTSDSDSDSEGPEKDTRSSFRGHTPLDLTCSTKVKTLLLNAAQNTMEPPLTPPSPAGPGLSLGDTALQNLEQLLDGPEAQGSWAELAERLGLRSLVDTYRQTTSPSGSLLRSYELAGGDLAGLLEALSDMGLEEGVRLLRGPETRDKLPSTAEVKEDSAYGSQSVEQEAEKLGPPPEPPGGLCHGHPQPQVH
Nuclear factor NF-kappa-B complex (Homo sapiens), sequence (Q04206 whole entry, looked up): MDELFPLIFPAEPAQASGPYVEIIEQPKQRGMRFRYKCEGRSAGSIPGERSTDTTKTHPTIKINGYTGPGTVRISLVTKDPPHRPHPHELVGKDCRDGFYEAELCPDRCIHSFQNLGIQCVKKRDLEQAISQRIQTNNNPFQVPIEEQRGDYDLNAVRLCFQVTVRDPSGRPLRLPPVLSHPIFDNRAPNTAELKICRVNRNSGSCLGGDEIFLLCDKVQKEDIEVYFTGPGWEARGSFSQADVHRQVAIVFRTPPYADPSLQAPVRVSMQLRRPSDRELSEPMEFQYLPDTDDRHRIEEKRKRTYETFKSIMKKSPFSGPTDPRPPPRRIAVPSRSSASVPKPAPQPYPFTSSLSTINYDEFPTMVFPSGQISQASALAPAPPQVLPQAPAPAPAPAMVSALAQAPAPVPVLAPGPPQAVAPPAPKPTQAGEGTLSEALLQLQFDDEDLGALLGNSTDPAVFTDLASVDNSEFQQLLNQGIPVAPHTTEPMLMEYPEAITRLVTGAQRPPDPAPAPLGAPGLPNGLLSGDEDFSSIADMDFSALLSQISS
How it was run: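 NFκB reporter HEK293 cells seeded at 30,000/well in assay medium without hygromycin B and allowed to reattach overnight at 37°C, 5% CO2. Compound dilutions added for 16 h (DMSO in untreated and cell-free controls). Mouse TNFα 5 ng/mL then added for 6 h. Cells lysed with one-step luciferase reagent about 15 min at room temperature, luminescence read. Non-linear regression; triplicate, mean ± SEM.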

[6] = tested on: COLO 205; test: Induction of apoptosis in human COLO205 cells at 7.4 ug/ml after 24 hrs by propidium iodide and annexin V staining method (reference value: 14.3%); assay type: functional
[7] = tested on: COLO 205; test: Induction of mitochondrial membrane permeabilization in human COLO205 cells at 7.4 ug/ml by JC1 dye based staining method (reference value: 14%); assay type: functional
How it was run: (§2)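 COLO-205 cells, 1×10^6 per sample, exposed under the same conditions and controls as the annexin assay (camptothecin, DMSO). Then labelled with JC-1 at 200 μg/ml and scored for % cells with permeabilized mitochondrial membranes. Triplicate.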

[8] = tested on: COLO 205; test: Induction of apoptosis in human COLO205 cells at 46 ug/ml after 24 hrs by propidium iodide and annexin V staining method (reference value: 14.3%); assay type: functional
[9] = tested on: COLO 205; test: Induction of mitochondrial membrane permeabilization in human COLO205 cells at 46 ug/ml by JC1 dye based staining method (reference value: 14%); assay type: functional; how it was run: as §2
[10] = tested on: COLO 205; test: Induction of apoptosis in human COLO205 cells assessed as caspase-3 activation at 46 ug/ml by FLICA staining based method; assay type: functional; how it was run: as §1
[11] = tested on: COLO 205; test: Induction of apoptosis in human COLO205 cells assessed as caspase-3 activation at 3.5 ug/ml by FLICA staining based method; assay type: functional
How it was run: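 COLO-205 cells treated as in the annexin assay (24 h exposure); cells harvested and stained with fluorescent labelled caspase inhibitors (FLICA) for active caspase 3/7; read as percent of cells with active caspase; triplicate runs.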

[12] = tested on: COLO 205; test: Induction of mitochondrial membrane permeabilization in human COLO205 cells at 3.5 ug/ml by JC1 dye based staining method (reference value: 14%); assay type: functional
[13] = tested on: COLO 205; test: Induction of apoptosis in human COLO205 cells at 3.5 ug/ml after 24 hrs by propidium iodide and annexin V staining method (reference value: 14.3%); assay type: functional

| Structure (SMILES) | IC50 [1] | IC50 [3] | also measured |
| --- | --- | --- | --- |
| CCCCCCCCCC(=O)Oc1ccc(/C=C/C(=O)/C=C/c2ccc(OC(=O)CCCCCCCCC)cc2)cc1 | 180 µg/mL (≈ 313 µM) |  |  |
| CCCCCCCCCCCCCCCC(=O)Oc1ccc(/C=C/C(=O)/C=C/c2ccc(OC(=O)CCCCCCCCCCCCCCC)c(OC)c2)cc1OC | 56.1 µg/mL (≈ 69.8 µM) | 40.6 µg/mL (≈ 50.5 µM) | MIC [2]: 100 µg/mL (≈ 125 µM) |
| CCCCCCCCCCCCCCCC(=O)Oc1cccc(/C=C2\CCC/C(=C\c3cccc(OC(=O)CCCCCCCCCCCCCCC)c3)C2=O)c1 | 29.3 µg/mL (≈ 37.4 µM) | 36.3 µg/mL (≈ 46.3 µM) | MIC [2]: 250 µg/mL (≈ 319 µM) |
| CCCCCCCCCCCCCCCC(=O)Oc1ccc(/C=C2\CCC/C(=C\c3ccc(OC(=O)CCCCCCCCCCCCCCC)c(OC)c3)C2=O)cc1OC | 139 µg/mL (≈ 165 µM) |  |  |
| CCCCCCCCCC(=O)Oc1cc(/C=C/C(=O)/C=C/c2ccc(OC)c(OC(=O)CCCCCCCCC)c2)ccc1OC | 66 µg/mL (≈ 104 µM) |  |  |
| COc1cc(/C=C/C(=O)CC(=O)/C=C/c2ccc(O)c(OC)c2)ccc1O [CURCUMIN] | 26.8 µg/mL (≈ 72.7 µM) | 12.3 µg/mL (≈ 33.4 µM) | Activity [4]: 23.3%; inhibition [5]: Dose-dependent effect; Activity [6]: 27.5%; Activity [7]: 23% |
| CCCCCCCCCC(=O)Oc1cccc(/C=C/C(=O)/C=C/c2cccc(OC(=O)CCCCCCCCC)c2)c1 | 22.5 µg/mL (≈ 39.1 µM) | 35.9 µg/mL (≈ 62.5 µM) | MIC [2]: 50 µg/mL (≈ 87 µM); Activity [8]: 27.5%; inhibition [5]: Dose-dependent effect; Activity [9]: 68%; Activity [10]: 19.5% |
| CCCCCCCCCC(=O)Oc1ccc(/C=C/C(=O)/C=C/c2ccc(OC(=O)CCCCCCCCC)c(OC)c2)cc1OC | 143 µg/mL (≈ 225 µM) |  |  |
| CCCCCCCCCCCCCCCC(=O)Oc1cc(/C=C2\CCC/C(=C\c3ccc(OC)c(OC(=O)CCCCCCCCCCCCCCC)c3)C2=O)ccc1OC | 130 µg/mL (≈ 154 µM) |  |  |
| CC[C@@]1(O)C(=O)OCc2c1cc1n(c2=O)Cc2cc3ccccc3nc2-1 [CAMPTOTHECIN] |  |  | Activity [11]: 30%; Activity [12]: 48.5%; Activity [13]: 29% |
| CCCCCCCCCCCCCCCC(=O)Oc1cc(/C=C/C(=O)/C=C/c2ccc(OC)c(OC(=O)CCCCCCCCCCCCCCC)c2)ccc1OC | 70.5 µg/mL (≈ 87.8 µM) |  |  |
| CCCCCCCCCCCCCCCC(=O)Oc1cccc(/C=C/C(=O)/C=C/c2cccc(OC(=O)CCCCCCCCCCCCCCC)c2)c1 | 113 µg/mL (≈ 152 µM) |  |  |
